# Experimental data: article PMC4383680 (Nature, 2015)
# “Also recorded” adds a separate entry of the source. No end group written: not given here.
# B1: wtAgRP (83-132) (domain or fragment)
# chain: SSRRCVRLHESCLGQQVPCCDPCATCYCRFFNAFCYCRKLGTAMNPCSRT
# modifications: ends and bridges not checked; cysteine pairing not given here
# How the values were obtained:
# [1] = test system: PVN MC4R neurons; assay: Firing frequency of PVN MC4R neurons; type: cell-based, mouse
# How it was run: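 Slices from MC4R-GFP mice, 200 μm, cut at 44–49°, held in oxygenated ACSF at 31 °C. AgRP applied to the bath. Cells held around −50 mV so they fire spontaneously. Firing frequency counted for 3 min before peptide and for 3 min at 7–11 min after, then compared.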
# [2] = test system: PVN MC4R neurons; assay: Current clamp membrane potential of PVN MC4R neurons, hypothalamic slices; type: cell-based, mouse; settings: for amplitude of α-MSH depolarization at higher concentration of salt: BaCl2 >1 mM, CsCl >2.5 mM; for effect of BaCl2 or CsCl on α-MSH induced depolarization: external, various concentrations
# How it was run: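 MC4R-GFP mouse hypothalamic slices, 200 μm, cut at 44–49° to horizontal in near-freezing oxygenated aCSF and kept in oxygenated ACSF at 31 °C. α-MSH (250 nM) bath-applied. Continuous current clamp with membrane potential held at −55 to −60 mV to prevent spontaneous firing. Potential averaged over 3 min before peptide versus a 3 min window 7–11 min after. Zero-ATP internal at pH 7.2, 298 mosmol/kg.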
# [3] = test system: PVN MC4R neurons; assay: Voltage clamp; type: cell-based, mouse
# [4] = target: MC4R + Kir7.1 (M125R) in HEK293 cells (Homo sapiens, UniProt P32245); type: cell-based
# [5] = target: T1, MC4R (Homo sapiens, UniProt P32245); assay: β-arrestin recruitment; type: cell-based; settings: increasing concentrations, PathHunter, 90 min, 37 °C
# [6] = test system: MC4R - Gαi; assay: Coupling of MC4R to Gαi; type: cell-based; settings: Extended Data Fig. 6a–c
# [7] = test system: inward rectifying K+ (Kir) channels; settings: at concentrations that block other Kir channels; ref [12]; cited from earlier work
# [8] = test system: D1 dopamine receptor in PVN neurons; assay: D1 receptor mediated depolarization of PVN neurons; type: cell-based, mouse; settings: 5 μM SKF83822
# How it was run: (§1)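 Mouse hypothalamic slices, 200 μm, cut at 44–49° from horizontal in oxygenated near-freezing aCSF and transferred to oxygenated ACSF at 31 °C. PVN neurons recorded in whole cell mode. Cells accepted only with holding current ≤30 pA at −70 mV, large rebound spikes, ability to fire, and no blebbing or visible nucleus.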
# [9] = test system: μ-opioid receptor in PVN MC4R neurons; assay: μ-opioid; type: cell-based, mouse; settings: DAMGO 10 μM; for effect on DAMGO response: GTPγS 1.5 mM or gallein 25 μM
# How it was run: as §1
# [10] = target: 3HA-MC4R (melanocortin-4 receptor) (human) (UniProt P32245)
# [11] = target: T1, MC4R; assay: Intracellular cAMP / MC4R coupling to Gαs; type: cell-based; settings: Fig. 4a
# T1 sequence (P32245 whole entry): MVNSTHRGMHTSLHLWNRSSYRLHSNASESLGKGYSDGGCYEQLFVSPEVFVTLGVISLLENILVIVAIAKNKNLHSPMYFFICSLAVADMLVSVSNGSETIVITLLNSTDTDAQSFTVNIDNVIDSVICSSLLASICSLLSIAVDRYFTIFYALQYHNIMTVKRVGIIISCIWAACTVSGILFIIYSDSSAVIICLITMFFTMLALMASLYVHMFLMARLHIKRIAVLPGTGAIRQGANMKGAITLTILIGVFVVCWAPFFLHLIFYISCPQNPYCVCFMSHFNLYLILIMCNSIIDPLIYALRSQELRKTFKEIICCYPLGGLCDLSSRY
# Sequence of MC4R + Kir7.1 (M125R) in HEK293 cells (P32245 whole entry, stated change not applied): as the sequence (P32245 whole entry) above
# Sequence of 3HA-MC4R (melanocortin-4 receptor) (human) (P32245 whole entry): as above
molecule,measurement,setting,value
"CSCC[C@@H]1NC(=O)[C@H](C)NC(=O)[C@H]([C@@H](C)O)NC(=O)CNC(=O)[C@H](CC(C)C)NC(=O)[C@H](CCCCN)NC(=O)[C@H](CCCNC(=N)N)NC(=O)[C@@H]2CSSC[C@@H]3NC(=O)[C@@H]4CCCN4C(=O)[C@H](C(C)C)NC(=O)[C@H](CCC(N)=O)NC(=O)[C@H](CCC(N)=O)NC(=O)CNC(=O)[C@H](CC(C)C)NC(=O)[C@@H]4CSSC[C@H](NC(=O)[C@H]([C@@H](C)O)NC(=O)[C@H](C)NC(=O)[C@H](CSSC[C@@H](C(=O)N[C@@H](CO)C(=O)N[C@@H](CCCNC(=N)N)C(=O)N[C@H](C(=O)O)[C@@H](C)O)NC(=O)[C@@H]5CCCN5C(=O)[C@H](CC(N)=O)NC1=O)NC(=O)[C@@H]1CCCN1C(=O)[C@H](CC(=O)O)NC(=O)[C@H](CSSC[C@H](NC(=O)[C@H](CCCNC(=N)N)NC(=O)[C@H](CCCNC(=N)N)NC(=O)[C@H](CO)NC(=O)[C@@H](N)CO)C(=O)N[C@@H](C(C)C)C(=O)N[C@@H](CCCNC(=N)N)C(=O)N[C@@H](CC(C)C)C(=O)N[C@@H](Cc1c[nH]cn1)C(=O)N[C@@H](CCC(=O)O)C(=O)N[C@@H](CO)C(=O)N4)NC3=O)C(=O)N[C@@H](Cc1ccc(O)cc1)C(=O)N[C@H]1CSSC[C@H](NC(=O)[C@H](Cc3ccccc3)NC(=O)[C@H](C)NC(=O)[C@H](CC(N)=O)NC(=O)[C@H](Cc3ccccc3)NC(=O)[C@H](Cc3ccccc3)NC(=O)[C@H](CCCNC(=N)N)NC1=O)C(=O)N[C@@H](Cc1ccc(O)cc1)C(=O)N2 [AgRP, Agouti-related protein]",effect on firing activity,"[1]; AgRP, cells held around −50 mV",inhibiting their firing activity
same,membrane potential response,"[2]; 100 nM AgRP, bath application, current clamp, **p<0.01",hyperpolarized PVN MC4R neurons; also recorded: hyperpolarizing response
same,effect on K+ current of PVN MC4R neurons,[3],generates hyperpolarizing current by opening of inward rectifying K^+ channels; also recorded: increases the density of an inward rectifying K^+ current
same,reversal potential of AgRP-activated current,"[3]; AgRP 50 nM, 20 mM external K+",−46.7 +/− 3.0 mV
same,increase of membrane conductance,"[3]; AgRP 50 nM, 20 mM external K+, n=6",75%
same,duration of increase of Tl+ flux,"[4]; low dose AgRP 1 nM, data not shown",up to 24 h
same,β-arrestin recruitment,[5],did not appear to; also recorded: without any effect
same,coupling to Gαi,[6],"did not appear to couple the MC4R to the cAMP inhibitory G protein, Gαi"
[Ba+2].[Cl-].[Cl-] [BaCl2],amplitude of α-MSH depolarization at higher concentration of salt,[2],increased amplitude
same,effect of BaCl2 or CsCl on α-MSH induced depolarization,[2]; current clamp,not blocked in higher concentrations; also recorded: persisted
same,sensitivity of Kir7.1 to external salt,[7],resistant
[Cl-].[Cs+] [CsCl],amplitude of α-MSH depolarization at higher concentration of salt,[2],increased amplitude
same,effect of BaCl2 or CsCl on α-MSH induced depolarization,[2]; current clamp,not blocked in higher concentrations; also recorded: persisted
same,sensitivity of Kir7.1 to external salt,[7],resistant
Nc1nc2c(ncn2[C@@H]2O[C@H](COP(=O)(O)OP(O)(O)=S)[C@@H](O)[C@H]2O)c(=O)[nH]1 [GDPβS],effect on α-MSH induced depolarization,"[2]; 5 mM GDPβS, intrapipette",fails to block the α-MSH – induced depolarization; also recorded: failed to block α-MSH induced depolarization of PVN MC4R neurons
same,effect on D1 (SKF83822) mediated depolarization,[8]; 5 mM GDPβS intrapipette,blocks the depolarization and firing activity induced by SKF83822; also recorded: blocked D1 mediated depolarization
Nc1nc2c(ncn2[C@@H]2O[C@H](COP(=O)(O)OP(=O)(O)OP(O)(O)=S)[C@@H](O)[C@H]2O)c(=O)[nH]1 [GTPγS],effect on α-MSH induced firing or depolarization,"[2]; GTPγS 1.5 mM, whole cell",ineffective in blocking neuronal firing or depolarization; also recorded: fails to block the depolarization induced by α-MSH
same,effect on DAMGO response,[9],does block the hyperpolarization induced by μ-opioid agonist
"CCCCCCCC(=O)OC[C@H](COP(=O)(O)O[C@@H]1[C@H](O)[C@H](O)[C@@H](OP(=O)(O)O)[C@H](OP(=O)(O)O)[C@H]1O)OC(=O)CCCCCCC [PI(4,5)P2 diC8]",effect on α-MSH induced depolarization,"[2]; 100 μM PI(4,5)P2 diC8 in zero ATP internal solution",significantly increased the amplitude of the α-MSH induced depolarization; also recorded: potentiated the α-MSH-induced response
C=CCN1CCc2c(cc(O)c(O)c2Cl)C(c2cccc(C)c2)C1 (stereo not shown) [SKF83822],depolarization of PVN neurons by D1 agonist,[8],causes depolarization of PVN neurons; also recorded: depolarized PVN neurons
Nc1ncnc2c1ncn2C1CCCO1 (stereo not shown) [SQ22536],effect on α-MSH induced depolarization,"[2]; SQ22536 25 μM, adenylyl cyclase inhibition",fails to block depolarizing effects of α-MSH; also recorded: failed to block α-MSH induced depolarization
N#CC(=C(/N)Sc1ccccc1N)/C(C#N)=C(/N)Sc1ccccc1N [U0126],effect on α-MSH induced increase in firing frequency,"[1]; U0126 1 μM, whole cell",ineffective in blocking neuronal firing or depolarization; also recorded: fails to block α-MSH -induced increase in firing frequency
Cc1ccc(OCC(O)Cn2c(=N)n(Cc3ccccc3)c3ccccc32)cc1 (stereo not shown) [VU573],inhibition of depolarizing effect of α-MSH,"[2]; 15 μM VU573, 250 nM α-MSH",~ 80%
O=[N+]([O-])c1ccc(CN2CCOCCOCCN(Cc3ccc([N+](=O)[O-])cc3)CCOCC2)cc1 [VU590],effect of Kir blocker on α-MSH induced depolarization,"[2]; 250 nM α-MSH, blocker concentration not given",blocked
O=C1OC2(c3ccccc31)c1ccc(O)c(O)c1Oc1c2ccc(O)c1O [gallein],effect on α-MSH induced firing or depolarization,"[2]; gallein 25 μM, Gβγ blocker",ineffective in blocking neuronal firing or depolarization; also recorded: fails to inhibit α-MSH induced depolarization
same,effect on DAMGO response,[9],blocks the effects of DAMGO
DAMGO,effect of DAMGO on membrane potential,[9],hyperpolarization
miniAgRP (AgRP 87-120) (from UniProt O00253 87-120) (peptide),"stimulation of Kir7.1 activity, potency",[10],1.7e-07
"miniAgRP: AgRP analogue, AgRP87-120 (87-122); synthesized, purified and folded by authors (CVRLHESCLGQQVPCCDPCATCYCRFFNAFCYCR; ends and bridges not checked; also: folded, disulfide pairing not given here; UniProt O00253 87-120, looked up, fragment)",coupling of MC4R to Kir7.1,[4]; Fig. 4b,lost its ability to couple MC4R to Kir7.1
same,potency in inhibition of MC4R coupling to Gαs,[11],"retains normal affinity for MC4R, and potency in inhibition of MC4R coupling to Gαs"
B1,"stimulation of Kir7.1 activity, potency",[10],3.6e-09
